In ChEMBL document CHEMBL3616442, “Unconventional Knoevenagel-type indoles: Synthesis and cell-based studies for the identification of pro-apoptotic agents” (Eur J Med Chem, 2015):

Columns and labels:
[1] = system: MT4; assay: Antiproliferative activity against human MT4 cells after 96 hrs by MTT assay; type: functional, cell-based; conditions: MT4, 96 h
Procedure, shortened: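 Exponentially growing MT-4 cells (CD4+ human T-cells carrying integrated HTLV-1 genome), seeded at 1×10^5 cells/mL in RPMI-1640 with 10% FCS and antibiotics. Serial dilutions of compound (DMSO stock 100 mM, diluted in medium), 37 °C, 5% CO₂, 96 h. Viability read by MTT. 50% inhibition versus untreated controls by linear regression. Mean ± SD of three independent determinations.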

[2] = system: CCRF-CEM; assay: Growth inhibition of human CCRF-CEM cells after 48 hrs by sulforhodamine B assay; type: functional
Procedure, shortened: (§1)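 NCI 60-cell-line screen. Compounds tested at five 10-fold dilutions from 10^-4 to 10^-8 M. Cells exposed for the last 48 h of a 72 h incubation, growth estimated by sulforhodamine B protein assay. GI50 is the concentration giving 50% growth inhibition. Values beyond the tested range are expressed as greater or lesser than the extreme concentration.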

[3] = system: HL-60(TB); assay: Growth inhibition of human HL-60(TB) cells after 48 hrs by sulforhodamine B assay; type: functional; conditions: HL-60, 48 h
Procedure, shortened: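 NCI 60-cell-line screen, HL-60(TB) included. Compound given at five 10-fold dilutions from 10^-4 to 10^-8 M. Cells exposed for the last 48 h of a 72 h incubation. Growth or viability estimated by sulforhodamine B protein assay. GI50 is the concentration giving 50% growth inhibition. Values outside the tested range are reported as greater or less than the highest or lowest concentration.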

[4] = system: K562; assay: Growth inhibition of human K562 cells after 48 hrs by sulforhodamine B assay; type: functional; conditions: K562, 48 h; procedure, shortened: as §1
[5] = Growth inhibition of human RPMI8226 cells after 48 hrs by sulforhodamine B assay; type: functional; conditions: RPMI-8226, 48 h
[6] = Growth inhibition of human HOP92 cells after 48 hrs by sulforhodamine B assay; type: functional; conditions: HOP-92, 48 h; procedure, shortened: as §1
[7] = system: NCI-H23; assay: Growth inhibition of human NCI-H23 cells after 48 hrs by sulforhodamine B assay; type: functional; conditions: NCI-H23, 48 h; procedure, shortened: as §1
[8] = system: NCI-H322M; assay: Growth inhibition of human NCI-H322M cells after 48 hrs by sulforhodamine B assay; type: functional; procedure, shortened: as §1
[9] = system: NCI-H460; assay: Growth inhibition of human NCI-H460 cells after 48 hrs by sulforhodamine B assay; type: functional; conditions: NCI-H460, 48 h; procedure, shortened: as §1
[10] = system: NCI-H522; assay: Growth inhibition of human NCI-H522 cells after 48 hrs by sulforhodamine B assay; type: functional; conditions: NCI-H522, 48 h; procedure, shortened: as §1
[11] = Growth inhibition of human COLO205 cells after 48 hrs by sulforhodamine B assay; type: functional; conditions: COLO 205, 48 h; procedure, shortened: as §1
[12] = system: HCT-116; assay: Growth inhibition of human HCT116 cells after 48 hrs by sulforhodamine B assay; type: functional; conditions: HCT-116, 48 h; procedure, shortened: as §1
[13] = system: HT-29; assay: Growth inhibition of human HT-29 cells after 48 hrs by sulforhodamine B assay; type: functional; conditions: HT-29, 48 h; procedure, shortened: as §1
[14] = system: KM12; assay: Growth inhibition of human KM12 cells after 48 hrs by sulforhodamine B assay; type: functional; conditions: KM12, 48 h; procedure, shortened: as §1
[15] = system: SW-620; assay: Growth inhibition of human SW620 cells after 48 hrs by sulforhodamine B assay; type: functional; conditions: SW-620, 48 h
[16] = system: SF-268; assay: Growth inhibition of human SF268 cells after 48 hrs by sulforhodamine B assay; type: functional; conditions: SF-268, 48 h
[17] = Growth inhibition of human SF295 cells after 48 hrs by sulforhodamine B assay; type: functional; conditions: SF-295, 48 h
[18] = Growth inhibition of human SF539 cells after 48 hrs by sulforhodamine B assay; type: functional; conditions: SF-539, 48 h
[19] = system: SNB-19; assay: Growth inhibition of human SNB19 cells after 48 hrs by sulforhodamine B assay; type: functional; conditions: SNB-19, 48 h
[20] = system: SNB-75; assay: Growth inhibition of human SNB75 cells after 48 hrs by sulforhodamine B assay; type: functional; conditions: SNB-75, 48 h
[21] = system: U-251; assay: Growth inhibition of human U251 cells after 48 hrs by sulforhodamine B assay; type: functional; conditions: U-251, 48 h
[22] = system: Malme-3M; assay: Growth inhibition of human MALME-3M cells after 48 hrs by sulforhodamine B assay; type: functional; procedure, shortened: as §1
[23] = system: M14; assay: Growth inhibition of human M14 cells after 48 hrs by sulforhodamine B assay; type: functional; conditions: M14, 48 h; procedure, shortened: as §1
[24] = system: SK-MEL-2; assay: Growth inhibition of human SK-MEL-2 cells after 48 hrs by sulforhodamine B assay; type: functional; conditions: SK-MEL-2, 48 h
[25] = system: SK-MEL-5; assay: Growth inhibition of human SK-MEL-5 cells after 48 hrs by sulforhodamine B assay; type: functional; conditions: SK-MEL-5, 48 h
[26] = system: UACC-257; assay: Growth inhibition of human UACC257 cells after 48 hrs by sulforhodamine B assay; type: functional; conditions: UACC-257, 48 h
[27] = system: UACC-62; assay: Growth inhibition of human UACC62 cells after 48 hrs by sulforhodamine B assay; type: functional; conditions: UACC-62, 48 h
[28] = system: IGROV-1; assay: Growth inhibition of human IGROV1 cells after 48 hrs by sulforhodamine B assay; type: functional; conditions: IGROV-1, 48 h; procedure, shortened: as §1
[29] = system: OVCAR-4; assay: Growth inhibition of human OVCAR4 cells after 48 hrs by sulforhodamine B assay; type: functional; conditions: OVCAR-4, 48 h; procedure, shortened: as §1
[30] = system: OVCAR-5; assay: Growth inhibition of human OVCAR5 cells after 48 hrs by sulforhodamine B assay; type: functional; conditions: OVCAR-5, 48 h
[31] = system: OVCAR-8; assay: Growth inhibition of human OVCAR8 cells after 48 hrs by sulforhodamine B assay; type: functional; conditions: OVCAR-8, 48 h
[32] = Growth inhibition of human NCI-ADR-RES cells after 48 hrs by sulforhodamine B assay; type: functional; procedure, shortened: as §1
[33] = system: SK-OV-3; assay: Growth inhibition of human SKOV3 cells after 48 hrs by sulforhodamine B assay; type: functional; conditions: SK-OV-3, 48 h
[34] = system: 786-0; assay: Growth inhibition of human 786-0 cells after 48 hrs by sulforhodamine B assay; type: functional; conditions: 786-0, 48 h; procedure, shortened: as §1
[35] = system: A498; assay: Growth inhibition of human A498 cells after 48 hrs by sulforhodamine B assay; type: functional; conditions: A498, 48 h; procedure, shortened: as §1
[36] = system: ACHN; assay: Growth inhibition of human ACHN cells after 48 hrs by sulforhodamine B assay; type: functional; procedure, shortened: as §1
[37] = system: CAKI-1; assay: Growth inhibition of human CAKI-1 cells after 48 hrs by sulforhodamine B assay; type: functional; conditions: CAKI-1, 48 h; procedure, shortened: as §1
[38] = system: UO-31; assay: Growth inhibition of human UO31 cells after 48 hrs by sulforhodamine B assay; type: functional; conditions: UO-31, 48 h
[39] = system: PC-3; assay: Growth inhibition of human PC3 cells after 48 hrs by sulforhodamine B assay; type: functional; conditions: PC-3, 48 h
[40] = system: DU-145; assay: Growth inhibition of human DU145 cells after 48 hrs by sulforhodamine B assay; type: functional; conditions: DU-145, 48 h; procedure, shortened: as §1
[41] = Growth inhibition of human BT549 cells after 48 hrs by sulforhodamine B assay; type: functional; conditions: BT-549, 48 h; procedure, shortened: as §1
[42] = system: T47D; assay: Growth inhibition of human T47D cells after 48 hrs by sulforhodamine B assay; type: functional

CC(=O)/C(=C\c1c(-c2ccccc2)[nH]c2ccccc12)S(=O)(=O)c1ccccc1
EC50 [1]: 400 nM | GI50 [2]: 1400 nM | GI50 [3]: 1700 nM | GI50 [4]: 442 nM | GI50 [5]: 2200 nM | GI50 [6]: 5900 nM | GI50 [7]: 1600 nM | GI50 [8]: 6100 nM | GI50 [9]: 1100 nM | GI50 [10]: 1300 nM | GI50 [11]: 1700 nM | GI50 [12]: 754 nM | GI50 [13]: 589 nM | GI50 [14]: 1000 nM | GI50 [15]: 778 nM | GI50 [16]: 3400 nM | GI50 [17]: 2400 nM | GI50 [18]: 1300 nM | GI50 [19]: 6100 nM | GI50 [20]: 1700 nM | GI50 [21]: 1200 nM | GI50 [22]: 2100 nM | GI50 [23]: 521 nM | GI50 [24]: 1400 nM | GI50 [25]: 832 nM | GI50 [26]: 2200 nM | GI50 [27]: 1000 nM | GI50 [28]: 1500 nM | GI50 [29]: 3700 nM | GI50 [30]: 2000 nM | GI50 [31]: 2500 nM | GI50 [32]: 520 nM | GI50 [33]: 2900 nM | GI50 [34]: 1600 nM | GI50 [35]: 2000 nM | GI50 [36]: 1800 nM | GI50 [37]: 2400 nM | GI50 [38]: 1600 nM | GI50 [39]: 2500 nM | GI50 [40]: 3000 nM | GI50 [41]: 1900 nM | GI50 [42]: 1400 nM

N#CC(C#N)=Cc1c(-c2ccccc2)[nH]c2ccccc12
EC50 [1]: 400 nM | GI50 [2]: 2400 nM | GI50 [3]: 1800 nM | GI50 [4]: 478 nM | GI50 [5]: 582 nM | GI50 [6]: 7700 nM | GI50 [7]: 4700 nM | GI50 [8]: 11400 nM | GI50 [9]: 2100 nM | GI50 [10]: 9600 nM | GI50 [11]: 1800 nM | GI50 [12]: 2300 nM | GI50 [13]: 526 nM | GI50 [14]: 684 nM | GI50 [15]: 539 nM | GI50 [16]: 13400 nM | GI50 [17]: 1600 nM | GI50 [18]: 2100 nM | GI50 [19]: 5700 nM | GI50 [20]: 2000 nM | GI50 [21]: 1200 nM | GI50 [22]: 26000 nM | GI50 [23]: 1900 nM | GI50 [24]: 27600 nM | GI50 [25]: 1100 nM | GI50 [26]: 28100 nM | GI50 [27]: 2600 nM | GI50 [28]: 757 nM | GI50 [29]: 5200 nM | GI50 [30]: 19700 nM | GI50 [31]: 6000 nM | GI50 [32]: 826 nM | GI50 [33]: 6000 nM | GI50 [34]: 8600 nM | GI50 [35]: 3000 nM | GI50 [36]: 7300 nM | GI50 [37]: 6100 nM | GI50 [38]: 11100 nM | GI50 [39]: 3000 nM | GI50 [40]: 3300 nM | GI50 [41]: 9400 nM | GI50 [42]: 4600 nM

CC(=O)/C(=C\c1c(-c2ccccc2)[nH]c2ccccc12)S(C)(=O)=O
EC50 [1]: 500 nM | GI50 [2]: 4700 nM | GI50 [3]: 2600 nM | GI50 [4]: 679 nM | GI50 [5]: 3000 nM | GI50 [6]: 3800 nM | GI50 [7]: 4000 nM | GI50 [8]: 9600 nM | GI50 [9]: 2800 nM | GI50 [10]: 3600 nM | GI50 [11]: 3000 nM | GI50 [12]: 2900 nM | GI50 [13]: 1600 nM | GI50 [14]: 2100 nM | GI50 [15]: 2100 nM | GI50 [16]: 4200 nM | GI50 [17]: 3900 nM | GI50 [18]: 1900 nM | GI50 [19]: 3400 nM | GI50 [20]: 1500 nM | GI50 [21]: 2900 nM | GI50 [22]: 4800 nM | GI50 [23]: 1600 nM | GI50 [24]: 8600 nM | GI50 [25]: 1900 nM | GI50 [26]: 43800 nM | GI50 [27]: 3200 nM | GI50 [28]: 8300 nM | GI50 [29]: 3800 nM | GI50 [30]: 16100 nM | GI50 [31]: 5200 nM | GI50 [32]: 2100 nM | GI50 [33]: 4400 nM | GI50 [34]: 3500 nM | GI50 [35]: 3900 nM | GI50 [36]: 5800 nM | GI50 [37]: 5600 nM | GI50 [38]: 5800 nM | GI50 [39]: 4500 nM | GI50 [40]: 3500 nM | GI50 [41]: 2400 nM | GI50 [42]: 2300 nM
